Most compounds without a hit are left out; they make up all but 3.7% or so of the library.
hERG protect: hERG rescue from dofetilide block, primary screen, cell-based, CHO-hERG, FluxOR thallium flux, dofetilide IC70. activation (rescue from dofetilide block), less the hit threshold, % at 10 µM. 0.51% of 310,000 active. dofetilide IC70 present. Voltage-gated inwardly rectifying potassium channel KCNH2 (Homo sapiens), Q12809;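 active = activation above the mean of controls blocked by dofetilide plus 5 SD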;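 also: thallium influx through hERG after potassium depolarization seen as dye fluorescence rise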
Kir21 block: inhibitors of mouse Kir2.1 inward-rectifier potassium channel | HEK293-Kir2.1, FluxOR thallium flux fluorescence; active compounds read low | B-score at 10 µM | 0.85% of 310,000 active;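 active = fluorescence ratio B-score at or below minus 3 SD of library scores, with starting-brightness B-score within 2 SD, cut at about -4.2 in these data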;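 also: channel flux triggered by added potassium and thallium sulfate stimulus; B-score of peak minus minimum fluorescence over baseline after thallium stimulus; more negative B-score means stronger Kir2.1 block with less thallium influx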
KCNQ1 inh: inhibitors of human KCNQ1 channel, primary screen, cell-based, thallium flux, high-throughput. 1.3% of 310,000 active. CHO-K1 KCNQ1, FluxOR thallium flux fluorescence; active compounds read high. Potassium voltage-gated channel subfamily KQT member 1 (Homo sapiens), P51787. B-score at 10 µM;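 active = compounds whose thallium flux B-score, printed positive for inhibition, exceeds three library SD while starting fluorescence stays within three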;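 also: channel opened by potassium depolarization with thallium stimulus after 20 min compound exposure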
KCNK3 inh: human KCNK3 channel inhibitors, primary screen, CHO cells, FluxOR thallium flux, B-score. FluxOR fluorescence; active compounds read low. 0.84% of 340,000 active. AID 602410, 2012. B-score at 10 µM. Potassium channel subfamily K member 3 (Homo sapiens), O14649;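 active = B-score under library mean minus 4 SD, starting fluorescence ratio at most library mean plus 5 SD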;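 also: more negative B-score means stronger inhibition of thallium flux through KCNK3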
KCNK9 block: KCNK9 potassium channel inhibitors, primary screen, HEK293 cells, thallium flux; 1.2% of 310,000 active; B-score at 10 µM; FluxOR thallium flux fluorescence; active compounds read low; AID 488922, 2010;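 active = ratio B-score over 3 SD below the library mean, with starting fluorescence within 5 SD of its mean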;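 also: negative B-score means less thallium flux so channel inhibition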
KCNQ1 act: potentiators or activators of KCNQ1 channel, primary screen, cell-based, thallium flux, high-throughput; B-score at 10 µM; 0.35% of 310,000 active; Potassium voltage-gated channel subfamily KQT member 1 (Homo sapiens), P51787; CHO-K1 KCNQ1, thallium flux FluxOR fluorescence; active compounds read high;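 active = fluorescence ratio B-score, a plate-corrected score, at least three library SD, with initial intensity B-score within 5 SD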
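System: CHO-K1 cells stably expressing KCNQ1 / Medium: assay buffer for compound exposure, DMSO matched across wells / Reagent: thallium- and potassium-containing depolarizing buffer / Compound: one concentration, matched DMSO / Incubation: 20 min compound pretreatment at room temperature / Measured by: kinetic FluxOR fluorescence, 10 s baseline plus 110 s post-stimulus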
KCNQ1 block val: KCNQ1 potassium channel inhibitors, confirmation, cell-based, Tl flux, duplicate; shares compounds with KCNQ1 inh; KCNQ1 cell line, FluxOR thallium flux fluorescence; inhibition, % at 10 µM; 93% of 1,600 active;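 active = primary screen active, with duplicate mean exceeding buffer control mean plus 3 SD of buffer wells, cut at about 28% in these data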;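 also: 0% = buffer control ratio and 100% = XE991 inhibitor control ratio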
CHO Tl flux: thallium flux effects in parental CHO cells, counter-screen for KCNQ1 inhibitor project, cell-based, Tl flux | fluorescence ratio (Tl flux) at 10 µM | parental CHO-K1, FluxOR thallium flux fluorescence ratio; active compounds read low; zero means no signal rise above baseline | shares compounds with KCNQ1 inh | 21% of 1,600 active | AID 588366, 2011;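 active = mean of duplicate thallium-flux fluorescence ratios in parental host cells more than 5 SD below the buffer control mean, cut at about 0.38 in these data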;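 also: ratio is peak minus minimum fluorescence divided by baseline fluorescence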
KCNQ1 ephys val: KCNQ1 channel inhibitors, confirmation, orthogonal assay, cell-based, automated electrophysiology; shares compounds with KCNQ1 inh; KCNQ1-CHO cells, automated patch clamp current; calls only at 10 µM; 20% of 490 active; AID 624120, 2012;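 active = KCNQ1 current drop exceeding 3 SD of negative control wells, seen in both duplicate runs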;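 also: steady state current during a 2 s step from -80 to +40 mV; negative values mean current inhibition and positive values mean potentiation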
KCNQ2 spec: KCNQ2 channel inhibition, selectivity assay for KCNQ1 inhibitor project, cell-based. KCNQ2 cells, FluxOR thallium flux fluorescence. 71% of 1,600 active. inhibition, % at 10 µM. shares compounds with KCNQ1 inh;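 active = mean percent inhibition of the KCNQ2 thallium signal more than 5 SD above the buffer-only control wells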;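 also: KCNQ2 expressed in CHO cells; 0% = buffer control wells and 100% = XE-991 inhibitor control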
Target sequence (O88943 whole entry, looked up): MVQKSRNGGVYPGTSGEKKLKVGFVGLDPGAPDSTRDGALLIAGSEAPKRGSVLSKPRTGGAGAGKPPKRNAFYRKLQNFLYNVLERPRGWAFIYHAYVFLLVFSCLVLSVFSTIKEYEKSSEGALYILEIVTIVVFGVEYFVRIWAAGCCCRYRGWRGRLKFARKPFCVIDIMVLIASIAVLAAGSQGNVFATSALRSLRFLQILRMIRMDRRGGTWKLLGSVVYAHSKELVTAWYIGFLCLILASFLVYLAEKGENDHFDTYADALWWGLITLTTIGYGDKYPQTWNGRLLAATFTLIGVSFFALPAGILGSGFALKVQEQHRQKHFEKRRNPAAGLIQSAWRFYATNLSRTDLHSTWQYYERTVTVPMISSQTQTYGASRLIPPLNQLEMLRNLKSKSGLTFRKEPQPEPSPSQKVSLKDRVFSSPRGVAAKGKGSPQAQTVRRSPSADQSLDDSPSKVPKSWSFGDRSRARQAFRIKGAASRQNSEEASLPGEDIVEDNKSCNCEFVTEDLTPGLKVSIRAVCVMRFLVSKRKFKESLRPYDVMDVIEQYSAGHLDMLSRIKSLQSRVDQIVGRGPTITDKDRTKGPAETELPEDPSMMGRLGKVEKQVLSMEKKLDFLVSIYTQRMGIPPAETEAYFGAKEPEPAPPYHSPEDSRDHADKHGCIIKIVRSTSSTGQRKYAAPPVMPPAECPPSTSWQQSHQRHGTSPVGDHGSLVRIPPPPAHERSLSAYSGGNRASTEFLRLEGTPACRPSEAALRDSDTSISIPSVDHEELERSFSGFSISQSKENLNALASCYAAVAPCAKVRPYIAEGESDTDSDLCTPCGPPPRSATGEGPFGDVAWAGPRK
KCNQ1-KCNE1 inh: KCNQ1/KCNE1 channel inhibition, selectivity assay for KCNQ1 inhibitor project, CHO-K1 cells, thallium flux, FluxOR; shares compounds with KCNQ1 inh; FluxOR thallium flux fluorescence; inhibition, % at 10 µM; 77% of 1,600 active; AID 652147, 2013;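 active = mean percent inhibition of duplicate wells above the buffer-only control mean plus 3 SD of those controls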;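 also: 0% = buffer only wells and 100% = XE-991 inhibitor control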
Numbers without * were called inactive; i = inactive; nt = no result given; + = active, no number.

SMILES	hERG protect	Kir21 block	KCNQ1 inh	KCNK3 inh	KCNK9 block	KCNQ1 act	KCNQ1 block val	CHO Tl flux	KCNQ2 spec	KCNQ1-KCNE1 inh	others
CCOC(=O)/C(=C\c1ccc(OC(F)F)cc1)C1=Nn2c(nnc2-c2ccc(Cl)cc2)SC1	-3.5	-0.53	i	i	i	i	nt	nt	nt	nt
Cc1ccc2c(C)c(C(=O)N(Cc3ccncc3)CC3CCCO3)oc2c1C (stereo unspecified)	-5.2	-0.65	i	i	i	i	nt	nt	nt	nt
O=C(NNc1c2ccccc2nc2ccccc12)c1ccccc1O	-10.9	0	i	i	i	i	nt	nt	nt	nt
O=C(CCc1ccccc1)c1c(O)cc(O)cc1O	-38.0	0.84	10*	i	i	i	123.0*	0.367*	102.0%*	177.0%*
N#Cc1c(-c2cccs2)nc(SCc2ccc(Cl)cc2)[nH]c1=O	-11.9	-0.17	8*	i	i	i	0.0	0.562	i	i
Cc1cc2c(NC(=O)Nc3ccc(C(C)(C)C)cc3)cccc2nn1	-18.7	1.85	7*	i	i	i	118.5*	0.451	81.0%*	68.0%*	KCNQ1 ephys val=i
Cc1ccc(S(=O)(=O)Nc2ccccc2CNc2ccc(Br)cn2)cc1	-19.8	-2.56	7*	i	-7.56*	i	109.0*	0.373*	103.0%*	151.5%*
COc1ccccc1/C=N/NC(=O)C(=O)NCc1cccnc1	-6.7	-0.02	i	i	i	i	nt	nt	nt	nt
O=C(NC1CCN(Cc2ccccc2)CC1)c1ccccc1Cl	-8.6	0.85	i	i	i	i	nt	nt	nt	nt
O=C1NC(=O)/C(=C/c2ccc(N3CCOCC3)o2)N1	-6.3	0.96	i	i	i	i	nt	nt	nt	nt
COc1ccc(NC(C)C(=O)Nc2ccc(C(C)(C)C)cc2)cc1Cl (stereo unspecified)	-4.1	-0.02	7*	i	i	i	145.5*	0.395	91.7%*	167.0%*	KCNQ1 ephys val=i
Cc1cc(N2CCC(C)CC2)nc(NCc2ccccc2)n1	-23.6	-12.7*	7*	i	i	i	46.0*	0.492	i	i
COc1ncnc2c1sc1nc(-c3ccccc3)c3c(c12)CCCC3	-12.7	0	10*	i	i	i	103.0*	0.424	95.7%*	131.0%*	KCNQ1 ephys val=i
O=C(O)CCn1c(SCc2ccccc2)nc2ccccc21	-2.9	0.68	i	i	i	i	nt	nt	nt	nt
Cc1cc(N2CCN(C)CC2)ccc1NC(=O)c1cccc(S(=O)(=O)N2CCc3ccccc3C2)c1	-8.1	-1.06	7*	i	i	i	0.0	0.553	66.0%*	i
CC(=O)Nc1nc(C)c(CCC2OCCO2)c(=O)[nH]1	-4.4	0.88	i	i	i	i	nt	nt	nt	nt
O/N=C\c1ccc2noc(-c3ccc(Cl)cc3)c2c1	-3.1	0.04	i	i	i	i	nt	nt	nt	nt
CCN(CC)CCNC(=S)N1CCn2c(nc3ccccc32)C1	-6.9	-0.58	i	i	i	i	nt	nt	nt	nt
CC(C)(C)NC(=O)CN(Cc1cccs1)C(=O)CN1C(=O)C(=O)c2ccccc21	-8.8	0.22	i	i	i	i	nt	nt	nt	nt
COc1ccc(C(=O)N/N=C/c2sc(N3CCOCC3)nc2-c2ccccc2)cc1OC	-41.2	2.22	i	i	i	i	nt	nt	nt	nt
CCCCc1ccc(N/C(N)=N/c2nc(C)cc(C)n2)cc1	-17.5	-5.21*	11*	i	i	i	95.5*	0.411	66.0%*	i	KCNQ1 ephys val=+
O=C1C(CCCNC(=S)NCc2ccccc2)NC(=S)N1Cc1ccccc1 (stereo unspecified)	-8.6	-1.11	6*	i	i	i	77.5*	0.303*	i	115.0%*
Cc1ccc(CNC(=O)C2CCCCN2S(=O)(=O)c2ccccc2)cc1 (stereo unspecified)	-4.7	1.03	i	i	i	i	nt	nt	nt	nt
O=C(Nc1ccc(OC(F)(F)F)cc1)Oc1ccccc1N1CCCCC1	-18.7	-0.99	9*	i	i	i	82.5*	0.476	i	40.5%*
COc1cccc(COC(=O)c2c(C)nn(-c3ccccc3)c2Cl)c1OC	-9.2	0.17	7*	i	i	i	113.5*	0.421	116.0%*	99.0%*	KCNQ1 ephys val=i
O=C(Nc1cccc(F)c1)OC(CN1CCCCC1)C(F)(F)F (stereo unspecified)	-10.3	-0.63	7*	i	i	i	80.0*	0.479	81.3%*	106.0%*
COc1ccc(-c2csc(NC(=O)c3ccccc3NS(=O)(=O)c3ccc(F)c(F)c3)n2)cc1	-30.5	-0.67	6*	i	-6.78*	i	63.5*	0.528	i	91.5%*

Compound activity: PubChem, Johns Hopkins Ion Channel Center
